# Screening results deposited in PubChem BioAssay by Broad Institute.
# FGF22 binding: shifts melting point of recombinant human FGF22; Q9HCT0; recombinant FGF22 thermal shift, SYPRO orange fluorescence; percent of sucrose octasulfate shift, DMSO zero; activity (Tm shift, normalised), % at 9.99 µM; 340,000 compounds, 1.5% hits;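 active = mean Tm shift, scaled 0 neutral to 100 positive control, at about 1.3% or above, every replicate too, limit read from the data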
# FN deposit inh: fibronectin deposition inhibition; inhibition, % at 12.6 µM; 350,000 compounds, 0.086% hits; AH1F fibroblasts, Alexa488-fibronectin deposition fluorescence, overnight;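 active = mean inhibition across replicates of 30% or more, regardless of how many single replicates reach that level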;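 also: positive control wells lacked labelled fibronectin entirely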
#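 test system = AH1F fibroblasts assembling fluorescent fibronectin matrix | quantity = 10000 AH1F cells per well | buffer or medium = DMEM plus 2% serum, read in PBS | doses = single dose, pinned | incubation = 1 h cell attachment, overnight exposure to compound and label | detection = fluorescence at 485 nm excitation, 525 nm emission | read-out basis = inhibition from reduced deposited-fibronectin fluorescence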
# E-selectin induc: induces E-selectin expression in human endothelial cells. AID 686992. HUVEC E-selectin immunofluorescence imaging; normalized: neutral wells 0, TNF-alpha wells 100. activation, % at 7.58 µM. 260,000 compounds, 0.37% hits. P16581;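 active = mean E-selectin-positive cell signal at least 10% of the positive control, reached in at least 60% of replicates, without over 20% cell loss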
# Target sequence (P16581 whole entry, looked up): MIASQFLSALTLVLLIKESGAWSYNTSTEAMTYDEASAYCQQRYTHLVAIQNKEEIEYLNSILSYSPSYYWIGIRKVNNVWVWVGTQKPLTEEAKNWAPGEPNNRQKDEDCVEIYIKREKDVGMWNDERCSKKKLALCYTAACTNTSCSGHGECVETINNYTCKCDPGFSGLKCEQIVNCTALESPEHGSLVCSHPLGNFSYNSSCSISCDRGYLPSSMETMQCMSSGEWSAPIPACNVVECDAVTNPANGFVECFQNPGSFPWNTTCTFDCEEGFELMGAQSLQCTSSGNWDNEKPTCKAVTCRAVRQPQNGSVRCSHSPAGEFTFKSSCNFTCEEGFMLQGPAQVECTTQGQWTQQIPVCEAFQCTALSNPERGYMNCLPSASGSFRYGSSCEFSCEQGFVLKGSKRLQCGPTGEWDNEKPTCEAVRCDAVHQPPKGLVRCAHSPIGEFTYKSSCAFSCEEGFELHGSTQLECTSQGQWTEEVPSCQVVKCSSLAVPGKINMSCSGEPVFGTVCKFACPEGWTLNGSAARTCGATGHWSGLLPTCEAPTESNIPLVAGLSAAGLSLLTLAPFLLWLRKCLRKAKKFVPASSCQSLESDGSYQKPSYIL
#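 Assay system: HUVEC primary endothelial cells. Input: 3,000 HUVEC seeded per well. Doses: one compound dose added by pin transfer. Read-out basis: % PE-positive cells. Benchmarks: TNF-alpha high, DMSO low. Detection: immunofluorescence imaging. Buffer or medium: EGM-2, gelatin.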
# SIRT5 block: inhibitors of human sirtuin-5 desuccinylase; Q9NXA8; Purified SirT5, succinyl-peptide AMC, trypsin-coupled fluorescence; inhibition, % at 15 µM; 330,000 compounds, 1.1% hits; in the data active = inhibition above about 15%
# Statin myotox sup: suppressors of simvastatin-induced myotoxicity in C2C12 myotubes; ATP luminescence, 48 h; scaled: DMSO 0, geranylgeraniol control 100; rescue of ATP level, % at 7.49 µM; 330,000 compounds, 0.78% hits;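 active = mean ATP rescue above about 67%, or every replicate alone reaching that limit, limit read from the data, passing the limit was not always enough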;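 also: myotubes were challenged with 10 µM simvastatin during compound exposure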
# rRNA inh HTS: inhibitors of bacterial rRNA selective over humanized ribosomes | E. coli WT GFP vs humanized-ribosome RFP mutants, fluorescence, 24 h; stronger effect = lower value; DMSO median 0, no signal -100 | GFP signal change (wild-type ribosome), % (concentration not given with the values) | 350,000 compounds, 1.6% hits | AID 720706;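 active = significant combined selectivity score with lowered wild-type GFP, culture density cut under 30%, mutant RFP and density less affected; inactive = any of these conditions unmet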
# Active calls of the source: *; nt = no result given. Shown are actives, neighbours in structure and some others; about 4% of the full set was active somewhere.
SMILES,FGF22 binding,FN deposit inh,E-selectin induc,SIRT5 block,Statin myotox sup,rRNA inh HTS
C/C=C/c1ccc2c(c1)O[C@H](CN(C)Cc1ccccc1F)[C@H](C)CN([C@H](C)CO)S2(=O)=O,0,nt,0,13*,nt,-5
CCCN(C(=O)CSc1nnnn1C)C1CCS(=O)(=O)C1 (configuration not stated),43*,7,nt,0,nt,19
COc1ccccc1Nc1cc(C(=O)NCc2cccnc2)c2ccccc2n1,0,-4,6,-3,0,-9
O=C(NCc1ccccc1)[C@@]1(CCS(=O)(=O)c2ccccc2)COC(c2ccc(OCCCO)cc2)=N1,1,nt,nt,-3,nt,nt
O=C(C(=O)N1CCC(CNS(=O)(=O)c2ccc(F)c(F)c2)CC1)c1cc2ccccc2o1,0,1,0,nt,nt,-12*
O=c1cc(CSc2nc(NCc3ccccc3)c3ccccc3n2)nc2ccc(Cl)cn12,0,0,1,-2,nt,-32*
NNC(=O)c1ccccc1-n1cccc1,43*,-2,nt,22*,1,nt
O=C(c1cc2c(=O)n3ccccc3nc2s1)N1CCN(Cc2ccc3c(c2)OCO3)CC1,43*,-21,nt,-18,nt,10
CCOC(=O)C1=C[C@@H](c2ccccc2)N(S(=O)(=O)c2ccc(C)cc2)[C@H]1c1ccccc1Cl,0,-2,0,23*,-2,6
C[C@H](CO)N1C[C@H](C)[C@H](CN(C)C(=O)NC2CCCCC2)Oc2cc(C#Cc3ccc(F)cc3)ccc2S1(=O)=O,0,-8,1,14,0,0
Cc1noc(C)c1NC(=O)N(C)C[C@H]1OCCCC[C@H](C)Oc2ccc(NC(=O)c3ccccc3)cc2C(=O)N([C@H](C)CO)C[C@@H]1C,nt,-9,0,0,nt,-1
Cn1c(=O)n(C)c2cc([N+](=O)[O-])c(N3CCN(C(=O)C(C)(C)C)CC3)cc21,0,-4,2,1,nt,-23*
CC(C)(C)c1ccc(-c2nc3[nH]c(=O)cc(NC(=O)c4ccco4)n3n2)cc1,14*,-1,nt,-7,-4,3
CC(NCCC1(Cc2ccccc2Cl)CCOC(C)(C)C1)c1cccs1 (configuration not stated),0,-2,0,-2,-1,-39*
COC(=O)[C@H]1[C@H](CO)[C@H]2Cn3c(ccc(C4=CCCCC4)c3=O)[C@H]2N1Cc1cccnc1,nt,nt,0,-14,nt,-3
Cc1ccc(S(=O)(=O)N(CC(=O)NCc2ccco2)Cc2ccccc2F)cc1,nt,nt,nt,nt,67*,nt
COc1ccc(S(=O)(=O)Nc2ccc3c(c2)CC(=O)N([C@@H](C)CO)C[C@H](C)[C@H](CN(C)Cc2ccc(C(F)(F)F)cc2)O3)cc1,-1,-17,0,22*,26,0
O=C(NCCN1CCC(n2c(=O)[nH]c3ccccc32)CC1)c1ccccc1,0,nt,0,-3,nt,16
O=C(CCN1CCCCC1)NCC[C@H]1CC[C@H](NC(=O)C2CC2)[C@H](CO)O1,0,nt,0,2,-4,2
CC(=O)c1sc(-c2ccc(Cl)cc2)cc1N,0,-3,3,-1,nt,-30*
COc1ccc(S(=O)(=O)N(C)C[C@@H]2OCCCC[C@@H](C)Oc3ccc(NS(=O)(=O)c4ccc(C)cc4)cc3C(=O)N([C@H](C)CO)C[C@@H]2C)cc1,0,nt,0,15*,-4,2
COc1cc(C)c(C(=O)Oc2cc(C)c(C(=O)O)c(O)c2)c(O)c1,1,nt,nt,nt,3,nt
O=C(C[C@H]1CC[C@@H]2[C@H](COC[C@H](O)CN2S(=O)(=O)c2ccc(F)cc2)O1)NCc1ccc(Cl)c(Cl)c1,0,9,0,1,-25,-24
CO[C@H]1CN(C)C(=O)c2cc(NC(=O)c3ccc(F)cc3)ccc2OC[C@H](C)N(C(C)=O)C[C@H]1C,0,-9,1,-1,-9,2
COc1ccc(S(=O)(=O)Nc2ccc3c(c2)C(=O)N([C@H](C)CO)C[C@@H](C)[C@H](CN(C)S(=O)(=O)c2cccs2)OCCCC[C@H](C)O3)cc1,0,11,nt,14,102*,3
SMILES,FGF22 binding,FN deposit inh,E-selectin induc,SIRT5 block,Statin myotox sup,rRNA inh HTS
Cc1ccc(NC(=S)Nc2cc(C(=O)O)ccc2N2CC3CC(C2)c2cccc(=O)n2C3)cc1C (configuration not stated),0,5,nt,-3,nt,6
COCC(=O)Nc1ccc2c(c1)OC[C@H](C)N(C(=O)c1ccccc1)C[C@H](C)[C@H](OC)CN(C)C2=O,1,-6,0,1,-2,-1
C[C@H]1CN([C@@H](C)CO)C(=O)Cc2cc(NS(=O)(=O)c3ccccc3)ccc2O[C@H]1CN(C)Cc1ccc(-c2ccccc2)cc1,0,nt,0,9,-16,3
O=C1N[C@@H](Cc2ccccc2)COCc2cn(nn2)CC[C@@H]1Cc1ccc(-c2ccccc2)cc1,nt,-10,nt,nt,nt,-3
COC(=O)c1cc2c(c3c4ccccc4n(S(=O)(=O)c4ccccc4)c13)C(=O)N(Cc1ccco1)C2,0,6,0,nt,nt,-19
CCCN1C[C@H](C)[C@H](OC)CN(C)C(=O)c2cc(NC(=O)c3cccc(OC)c3)ccc2OC[C@@H]1C,nt,9,2,nt,-4,-2
C[C@@H]1CN([C@H](C)CO)C(=O)c2cc(-c3cccnc3)cnc2O[C@H]1CN(C)C(=O)c1cccc(F)c1,0,-11,0,11,1,-4
CSc1nsc2nc(=O)c(/C=C3\C(C)=Nc4ccc(C)cc43)c(N)n12,0,-7,-2,-12,-1,-21
Cc1cccc(N2CCN(C(=O)N3CCCCC3)CC2)c1C,0,3,1,nt,nt,-36*
COc1cccc(-c2cnc3c(c2)C(=O)N([C@@H](C)CO)C[C@@H](C)[C@H](CN(C)Cc2ccc(F)cc2)O3)c1,0,nt,1,-3,-2,-1
COc1ccc(OC)c(C(=O)COC(=O)c2ccc([N+](=O)[O-])o2)c1,0,1,-1,0,4,-20*
O=C(COc1ccc(F)cc1)c1c(O)cc(O)cc1O,1,-4,0,2,-2,3
N#C[C@@H]1[C@@H](c2ccc(-c3cncnc3)cc2)[C@H](CO)N1C(=O)C1CCC1,0,2,0,2,12,-1
CCOC(=O)c1cnc2c(cnn2C)c1NCc1ccc(OC)cc1,0,-2,1,-6,-1,-19*
C[C@@H]1CN([C@@H](C)CO)C(=O)c2c(c3ccccc3n2C)-c2ccccc2CO[C@@H]1CN(C)Cc1ccc(-c2ccccc2)cc1,nt,1,-1,17*,nt,4
COCC(=O)N1[C@H](C#N)[C@H](c2ccccc2-c2cccc(OC)c2)[C@@H]1CO,0,-5,0,-2,nt,3
C(=C\c1ccccc1)/C=N/N1CCN(Cc2ccccc2)CC1,1,-3,0,-2,nt,-25*
O=C(NCc1ccncc1)[C@@H]1N[C@@H]2c3ccc(/C=C/c4ccccc4)c(=O)n3C[C@@H]2[C@H]1CO,0,nt,0,-93,1,1
O=C(CCc1ccccc1)OCC(=O)c1ccc(Br)cc1,43*,-24,nt,2,-3,4
CO[C@@H]1CN(C)C(=O)c2ccc(NC(C)=O)cc2OC[C@@H](C)N(CCC(F)(F)F)C[C@@H]1C,0,9,0,nt,nt,-2
